Measurements from ChEMBL document CHEMBL2384923, “Design, synthesis and antimicrobial activities evaluation of Schiff base derived from secnidazole derivatives as potential FabH inhibitors” (Bioorg Med Chem, 2013).
Converted amounts (≈) assume the structure as drawn.

Assays:
Staphylococcus aureus = test: Antimicrobial activity against Staphylococcus aureus ATCC 6538 after 24 hrs by two fold serial dilution method; format: functional; conditions: ATCC 6538, 24 h
Procedure, shortened: (§1)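 Tested per NCCLS by two-fold serial dilution in nutrient broth. The inoculum came from 24 h cultures on nutrient agar at 37 ± 1 °C and was adjusted with sterile saline to 1 ×10^4-105 CFU. […] Tubes were incubated at 37 ± 1 °C, and MIC was read visually after 24 h. Kanamycin and DDCP served as standards.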

Escherichia coli = test: Antimicrobial activity against Escherichia coli ATCC 25922 after 24 hrs by two fold serial dilution method; format: functional; conditions: ATCC 25922, 24 h; procedure, shortened: as §1
Pseudomonas aeruginosa = test: Antimicrobial activity against Pseudomonas aeruginosa ATCC 27853 after 24 hrs by two fold serial dilution method; format: functional; conditions: ATCC 27853, 24 h; procedure, shortened: as §1
Bacillus subtilis = test: Antimicrobial activity against Bacillus subtilis ATCC 530 after 24 hrs by two fold serial dilution method; format: functional; conditions: ATCC 530, 24 h; procedure, shortened: as §1
[1] = Inhibition of Escherichia coli N-terminal His-tagged full length FabH expressed in Escherichia coli BL21 (DE3) using [3H]acetyl-CoA as substrate assessed as incorporation of [3H] signal into product after 25 mins by liquid scintillation counting analysis
Procedure, shortened: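 His-tagged FabH was purified on Ni-NTA. Holo-ACP was made from apo-ACP with ACPS and CoA. The 20 µL reaction held pH 7.0 sodium phosphate (20 mM), 0.5 mM DTT, 0.25 mM MgCl₂, 2.5 µM holo-ACP and 1 nM FabH, preincubated 1 min. The reaction started with a 2 µL mix of 25 µM acetyl-CoA and 0.75 µCi [³H]acetyl-CoA and ran 25 min. It was stopped with ice-cold TCA, and the washed pellet was counted. Inhibitors were added from DMSO stock, ≤2% DMSO final, and IC50 was determined.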

| SMILES | MIC (Staphylococcus aureus) [µg/mL] | MIC (Escherichia coli) [µg/mL] | MIC (Pseudomonas aeruginosa) [µg/mL] | MIC (Bacillus subtilis) [µg/mL] | IC50 [1] [µM] |
| --- | --- | --- | --- | --- | --- |
| Cc1ncc([N+](=O)[O-])n1CC(=O)N/N=C/c1cccc(Cl)c1 | 50 (≈ 155 µM) | 25 (≈ 77.7 µM) | 50 (≈ 155 µM) | 50 (≈ 155 µM) |  |
| NC[C@H]1O[C@H](O[C@H]2[C@H](O)[C@@H](O[C@H]3O[C@H](CO)[C@@H](O)[C@H](N)[C@H]3O)[C@H](N)C[C@@H]2N)[C@H](O)[C@@H](O)[C@@H]1O [KANAMYCIN] | 1.56 (≈ 3.22 µM) | 3.13 (≈ 6.46 µM) | 3.13 (≈ 6.46 µM) | 1.56 (≈ 3.22 µM) |  |
| Cc1ncc([N+](=O)[O-])n1CC(=O)N/N=C/c1ccccc1F | > 100 | > 100 | > 100 | > 100 | 47.5 |
| Cc1ncc([N+](=O)[O-])n1CC(=O)N/N=C/c1ccc(O)cc1 | > 100 | 50 (≈ 165 µM) | > 100 | > 100 |  |
| Cc1ncc([N+](=O)[O-])n1CC(=O)N/N=C/c1ccccc1Cl | 50 (≈ 155 µM) | > 100 | > 100 | 50 (≈ 155 µM) |  |
| COc1ccccc1/C=N/NC(=O)Cn1c([N+](=O)[O-])cnc1C | > 100 | 50 (≈ 158 µM) | 50 (≈ 158 µM) | > 100 | 42.4 |
| Cc1ncc([N+](=O)[O-])n1CC(=O)N/N=C/c1ccc(F)cc1 | > 100 | > 100 | > 100 | > 100 | 58.3 |
| Cc1ncc([N+](=O)[O-])n1CC(=O)N/N=C/c1cccc(Br)c1 | > 100 | 25 (≈ 68.3 µM) | 50 (≈ 137 µM) | > 100 |  |
| Cc1ncc([N+](=O)[O-])n1CC(=O)N/N=C/c1cccc([N+](=O)[O-])c1 | 50 (≈ 150 µM) | 25 (≈ 75.2 µM) | 50 (≈ 150 µM) | > 100 |  |
| Cc1ncc([N+](=O)[O-])n1CC(=O)N/N=C/c1ccc([N+](=O)[O-])cc1 | 25 (≈ 75.2 µM) | 25 (≈ 75.2 µM) | 25 (≈ 75.2 µM) | 50 (≈ 150 µM) |  |
| Cc1ncc([N+](=O)[O-])n1CC(=O)N/N=C/c1ccc(Cl)cc1 | > 100 | 50 (≈ 155 µM) | 50 (≈ 155 µM) | > 100 |  |

More lines, now with the values ahead:

| MIC (Staphylococcus aureus) [µg/mL] | MIC (Escherichia coli) [µg/mL] | MIC (Pseudomonas aeruginosa) [µg/mL] | MIC (Bacillus subtilis) [µg/mL] | IC50 [1] [µM] | SMILES |
| --- | --- | --- | --- | --- | --- |
| 12.5 (≈ 37.6 µM) | 25 (≈ 75.2 µM) | 25 (≈ 75.2 µM) | 12.5 (≈ 37.6 µM) | 19.8 | Cc1ncc([N+](=O)[O-])n1CC(=O)N/N=C/c1ccccc1[N+](=O)[O-] |
| 25 (≈ 77.3 µM) | 50 (≈ 155 µM) | 50 (≈ 155 µM) | 50 (≈ 155 µM) |  | Cc1ncc([N+](=O)[O-])n1CC(=O)N/N=C/c1ccc(F)cc1F |
| 12.5 (≈ 39.4 µM) | 6.25 (≈ 19.7 µM) | 6.25 (≈ 19.7 µM) | 6.25 (≈ 19.7 µM) | 4.5 | COc1ccc(/C=N/NC(=O)Cn2c([N+](=O)[O-])cnc2C)cc1 |
| 25 (≈ 75.7 µM) | 12.5 (≈ 37.8 µM) | 12.5 (≈ 37.8 µM) | 12.5 (≈ 37.8 µM) | 15.9 | Cc1ncc([N+](=O)[O-])n1CC(=O)N/N=C/c1ccc(N(C)C)cc1 |
| 12.5 (≈ 36 µM) | 12.5 (≈ 36 µM) | 12.5 (≈ 36 µM) | 25 (≈ 72 µM) | 8.8 | COc1ccc(/C=N/NC(=O)Cn2c([N+](=O)[O-])cnc2C)cc1OC |
| 3.13 (≈ 9.5 µM) | 3.13 (≈ 9.5 µM) | 6.25 (≈ 19 µM) | 3.13 (≈ 9.5 µM) | 2.3 | Cc1cc(/C=N/NC(=O)Cn2c([N+](=O)[O-])cnc2C)cc(C)c1C |
| 12.5 (≈ 41.5 µM) | 6.25 (≈ 20.7 µM) | 6.25 (≈ 20.7 µM) | 25 (≈ 83 µM) | 6.2 | Cc1ccc(/C=N/NC(=O)Cn2c([N+](=O)[O-])cnc2C)cc1 |
| 25 (≈ 68.3 µM) | 25 (≈ 68.3 µM) | 12.5 (≈ 34.1 µM) | 25 (≈ 68.3 µM) |  | Cc1ncc([N+](=O)[O-])n1CC(=O)N/N=C/c1ccc(Br)cc1 |
| 25 (≈ 81.9 µM) | 50 (≈ 164 µM) | 50 (≈ 164 µM) | 25 (≈ 81.9 µM) |  | Cc1ncc([N+](=O)[O-])n1CC(=O)N/N=C/c1cccc(F)c1 |
| 25 (≈ 78.8 µM) | 25 (≈ 78.8 µM) | 50 (≈ 158 µM) | 50 (≈ 158 µM) |  | COc1cccc(/C=N/NC(=O)Cn2c([N+](=O)[O-])cnc2C)c1 |
